# ChEMBL document CHEMBL4130549, “Synthesis and bioactivities study of new antibacterial peptide mimics: The dialkyl cationic amphiphiles” (Eur J Med Chem, 2018)
# Calls of active or inactive are those of the source. The rule behind the calls is not given here.
# Legend:
# Staphylococcus aureus [1] = test: Antibacterial activity against Staphylococcus aureus ATCC 29213 after 16 to 20 hrs by broth microdilution method; type: functional
# How it was run: (§1)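 CLSI broth microdilution in cation-adjusted Mueller-Hinton broth. A 4-6 h culture was diluted to about 10⁶ CFU/mL and mixed 1:1 with twofold compound dilutions (256–0.5 µg/mL before mixing) prepared from aqueous stocks. Plates were incubated at 37 °C for 16-20 h. Each concentration was tested in duplicate, and the experiment was repeated at least twice.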
# Staphylococcus aureus [2] = test: Antibacterial activity against methicillin-resistant Staphylococcus aureus isolate M4 after 16 to 20 hrs by broth microdilution method; type: functional; how it was run: as §1
# Klebsiella pneumoniae [3] = test: Antibacterial activity against carbapenemase-producing Klebsiella pneumoniae isolate K9 after 16 to 20 hrs by broth microdilution method; type: functional
# How it was run: (§2)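 Broth microdilution per CLSI in cation-adjusted Mueller-Hinton broth; 4-6 h cultures (~10⁸ CFU/mL) diluted to ~10⁶ CFU/mL and mixed 1:1 with twofold dilutions of water-dissolved compound (256 to 0.5 µg/mL). Incubated 16-20 h at 37 °C; MIC read visually. Each concentration run in duplicate, whole experiment repeated at least twice. MRSA, KPC and NDM-1 strains were clinical isolates.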
# Staphylococcus aureus [4] = test: Antibacterial activity against methicillin-resistant Staphylococcus aureus isolate M1 after 16 to 20 hrs by broth microdilution method; type: functional; how it was run: as §1
# Enterobacteriaceae [5] = test: Antibacterial activity against NDM-1-producing Enterobacteriaceae isolate N3 after 16 to 20 hrs by broth microdilution method; type: functional; how it was run: as §2
# Enterobacteriaceae [6] = test: Antibacterial activity against NDM-1-producing Enterobacteriaceae isolate N6 after 16 to 20 hrs by broth microdilution method; type: functional; how it was run: as §2
# Staphylococcus aureus [7] = test: Bactericidal activity against Staphylococcus aureus after 20 to 24 hrs using compounds preincubated with 50% plasma for 3 to 6 hrs by broth microdilution method
# Klebsiella pneumoniae [8] = test: Antibacterial activity against carbapenemase-producing Klebsiella pneumoniae isolate K7 after 16 to 20 hrs by broth microdilution method; type: functional; how it was run: as §2
# Escherichia coli [9] = test: Induction of cytoplasmic membrane depolarization in Escherichia coli ATCC 25922 at 20 ug/ml measured every 2 mins for 12 mins by diSC35 staining based fluorescence assay; type: functional, organism-based
# How it was run: (§3)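 Mid-log cells (4–6 h) pelleted, washed and resuspended (~10^8 CFU/mL) in PBS for S. aureus, or in 5 mM HEPES, 5 mM glucose and 100 mM KCl (1:1:1) for E. coli. Preloaded with diSC35 (10 µM, 50 µL), 30 min for S. aureus and 40 min plus EDTA (200 µM, 50 µL) for E. coli. Baseline read 8 min (ex 622/em 670 nm), then compound added to 20 µg/mL final and read every 2 min for 12 min. Water control.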
# Staphylococcus aureus [10] = test: Antibacterial activity against methicillin-resistant Staphylococcus aureus isolate M8 after 16 to 20 hrs by broth microdilution method; type: functional; how it was run: as §1
# Salmonella enterica = test: Antibacterial activity against Salmonella enterica after 16 to 20 hrs by broth microdilution method; type: functional; how it was run: as §2
# Enterobacteriaceae [11] = test: Antibacterial activity against NDM-1-producing Enterobacteriaceae isolate N10 after 16 to 20 hrs by broth microdilution method; type: functional; how it was run: as §2
# Staphylococcus aureus [12] = test: Antibacterial activity against methicillin-resistant Staphylococcus aureus isolate M6 after 16 to 20 hrs by broth microdilution method; type: functional; how it was run: as §1
# Staphylococcus aureus [13] = test: Bactericidal activity against methicillin-resistant Staphylococcus aureus after 20 to 24 hrs by broth microdilution method; type: functional
# How it was run: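 For MBC, 20 µL from wells of the broth microdilution MIC plate showing little or no turbidity was plated on agar and incubated 20-24 h at 37 °C. MBC was the lowest concentration giving no colonies.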
# Escherichia coli [14] = test: Induction of inner membrane permeabilization in Escherichia coli ATCC 25922 at 20 ug/ml measured every 2 mins for 12 mins by propidium iodide staining based fluorescence assay; type: functional, organism-based
# How it was run: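 Mid-log cells (~10^8 CFU/mL) pre-incubated with propidium iodide (10 µM, 50 µL), 30 min for S. aureus and 40 min for E. coli. Fluorescence (ex 535/em 617 nm) read for 8 min, then compound added to 20 µg/mL final and monitored every 2 min for 12 min. Water-treated control.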
# Enterobacteriaceae [15] = test: Antibacterial activity against NDM-1-producing Enterobacteriaceae isolate N8 after 16 to 20 hrs by broth microdilution method; type: functional; how it was run: as §2
# Enterobacteriaceae [16] = test: Antibacterial activity against NDM-1-producing Enterobacteriaceae isolate N2 after 16 to 20 hrs by broth microdilution method; type: functional; how it was run: as §2
# Klebsiella pneumoniae [17] = test: Antibacterial activity against carbapenemase-producing Klebsiella pneumoniae isolate K5 after 16 to 20 hrs by broth microdilution method; type: functional; how it was run: as §2
# Enterobacteriaceae [18] = test: Antibacterial activity against NDM-1-producing Enterobacteriaceae isolate N9 after 16 to 20 hrs by broth microdilution method; type: functional; how it was run: as §2
# Staphylococcus aureus [19] = test: Induction of cytoplasmic membrane depolarization in Staphylococcus aureus ATCC 29213 at 20 ug/ml measured every 2 mins for 12 mins by diSC35 staining based fluorescence assay; type: functional, organism-based; how it was run: as §3
# Klebsiella pneumoniae [20] = test: Antibacterial activity against carbapenemase-producing Klebsiella pneumoniae isolate K10 after 16 to 20 hrs by broth microdilution method; type: functional; how it was run: as §2
# Enterobacteriaceae [21] = test: Antibacterial activity against NDM-1-producing Enterobacteriaceae isolate N7 after 16 to 20 hrs by broth microdilution method; type: functional; how it was run: as §2
# Klebsiella pneumoniae [22] = test: Antibacterial activity against carbapenemase-producing Klebsiella pneumoniae isolate K2 after 16 to 20 hrs by broth microdilution method; type: functional; how it was run: as §2
# Staphylococcus aureus [23] = test: Antibacterial activity against methicillin-resistant Staphylococcus aureus isolate M7 after 16 to 20 hrs by broth microdilution method; type: functional; how it was run: as §1
# Klebsiella pneumoniae [24] = test: Antibacterial activity against carbapenemase-producing Klebsiella pneumoniae isolate K8 after 16 to 20 hrs by broth microdilution method; type: functional; how it was run: as §2
# Staphylococcus aureus [25] = test: Antibacterial activity against methicillin-resistant Staphylococcus aureus isolate M5 after 16 to 20 hrs by broth microdilution method; type: functional; how it was run: as §1
# Klebsiella pneumoniae [26] = test: Antibacterial activity against carbapenemase-producing Klebsiella pneumoniae isolate K1 after 16 to 20 hrs by broth microdilution method; type: functional; how it was run: as §2
# Klebsiella pneumoniae [27] = test: Antibacterial activity against carbapenemase-producing Klebsiella pneumoniae after 16 to 20 hrs by broth microdilution method; type: functional; how it was run: as §2
# Enterobacteriaceae [28] = test: Antibacterial activity against NDM-1-producing Enterobacteriaceae isolate N5 after 16 to 20 hrs by broth microdilution method; type: functional; how it was run: as §2
# Staphylococcus aureus [29] = test: Ratio of MBC for methicillin-resistant Staphylococcus aureus in presence of 50% plasma to MBC for methicillin-resistant Staphylococcus aureus; type: functional
# How it was run: (§4)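 MRSA at 10⁵ CFU/mL in 50% Mueller-Hinton broth plus 50% sheep serum, plasma or defibrinated whole blood. Serum and plasma were separated by centrifugation at 3,500 rpm for 10 min. Aqueous compound dilutions (512–4 µg/mL before mixing) were combined 1:3 with the suspension and incubated 20-24 h at 37 °C. Wells were plated on Mueller-Hinton agar for a further 20-24 h; MBC was taken as no colonies.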
# Klebsiella pneumoniae [30] = test: Antibacterial activity against carbapenemase-producing Klebsiella pneumoniae isolate K4 after 16 to 20 hrs by broth microdilution method; type: functional; how it was run: as §2
# Enterobacteriaceae [31] = test: Antibacterial activity against NDM-1-producing Enterobacteriaceae isolate N4 after 16 to 20 hrs by broth microdilution method; type: functional; how it was run: as §2
# Enterococcus faecalis = test: Antibacterial activity against Enterococcus faecalis after 16 to 20 hrs by broth microdilution method; type: functional; how it was run: as §2
# Klebsiella pneumoniae [32] = test: Antibacterial activity against carbapenemase-producing Klebsiella pneumoniae isolate K6 after 16 to 20 hrs by broth microdilution method; type: functional; how it was run: as §2
# Staphylococcus aureus [33] = test: Ratio of MBC for methicillin-resistant Staphylococcus aureus in presence of 50% serum to MBC for methicillin-resistant Staphylococcus aureus; type: functional; how it was run: as §4
Compound,MIC (Staphylococcus aureus [1]) [µg/mL],MIC (Staphylococcus aureus [2]) [µg/mL],MIC (Klebsiella pneumoniae [3]) [µg/mL],MIC (Staphylococcus aureus [4]) [µg/mL],MIC (Enterobacteriaceae [5]) [µg/mL],MIC (Enterobacteriaceae [6]) [µg/mL],MBC (Staphylococcus aureus [7]) [µg/mL],MIC (Klebsiella pneumoniae [8]) [µg/mL],Activity (Escherichia coli [9]),MIC (Staphylococcus aureus [10]) [µg/mL],MIC (Salmonella enterica) [µg/mL],MIC (Enterobacteriaceae [11]) [µg/mL],MIC (Staphylococcus aureus [12]) [µg/mL],MBC (Staphylococcus aureus [13]) [µg/mL],Activity (Escherichia coli [14]),MIC (Enterobacteriaceae [15]) [µg/mL],MIC (Enterobacteriaceae [16]) [µg/mL],MIC (Klebsiella pneumoniae [17]) [µg/mL],MIC (Enterobacteriaceae [18]) [µg/mL],Activity (Staphylococcus aureus [19]),also measured
CCCCCCCCN(CCCCCCCC)C(=O)[C@@H](N)CCCN=C(N)N.Cl.Cl.Cl,1,1,8,1,8,4,16,8,Active,1,8,8,0.5,4 to 8,Active,4,8,8,8,Active,MIC (Klebsiella pneumoniae [20]): 4 µg/mL; MIC (Enterobacteriaceae [21]): 4 µg/mL; MIC (Klebsiella pneumoniae [22]): 4 µg/mL; MIC (Staphylococcus aureus [23]): 0.5 µg/mL; MIC (Klebsiella pneumoniae [24]): 4 µg/mL; MIC (Staphylococcus aureus [25]): 1 µg/mL; MIC (Klebsiella pneumoniae [26]): 8 µg/mL; MIC (Klebsiella pneumoniae [27]): 4 µg/mL; MIC (Enterobacteriaceae [28]): 4 µg/mL; Ratio (Staphylococcus aureus [29]): 2 - 4; MIC (Klebsiella pneumoniae [30]): 4 µg/mL; MIC (Enterobacteriaceae [31]): 8 µg/mL; MIC (Enterococcus faecalis): 2 µg/mL; MIC (Klebsiella pneumoniae [32]): 8 µg/mL; Ratio (Staphylococcus aureus [33]): 1 - 2
CCCCCCCCCN(CCCCCCCCC)C(=O)[C@@H](N)CCCN=C(N)N.Cl.Cl.Cl,1,1,4,2,4,4,16,4,Active,2,4,4,2,4 to 8,Active,2,4,4,4,Active,MIC (Klebsiella pneumoniae [20]): 4 µg/mL; MIC (Enterobacteriaceae [21]): 2 µg/mL; MIC (Klebsiella pneumoniae [22]): 4 µg/mL; MIC (Staphylococcus aureus [23]): 2 µg/mL; MIC (Klebsiella pneumoniae [24]): 4 µg/mL; MIC (Staphylococcus aureus [25]): 2 µg/mL; MIC (Klebsiella pneumoniae [26]): 4 µg/mL; MIC (Klebsiella pneumoniae [27]): 4 µg/mL; MIC (Enterobacteriaceae [28]): 4 µg/mL; Ratio (Staphylococcus aureus [29]): 2 - 4; MIC (Klebsiella pneumoniae [30]): 2 µg/mL; MIC (Enterobacteriaceae [31]): 4 µg/mL; MIC (Enterococcus faecalis): 2 µg/mL; MIC (Klebsiella pneumoniae [32]): 4 µg/mL; Ratio (Staphylococcus aureus [33]): 1 - 2
